Reference: ChEMBL document CHEMBL4371033, “Highly Potent and Selective Plasmin Inhibitors Based on the Sunflower Trypsin Inhibitor-1 Scaffold Attenuate Fibrinolysis in Plasma” (J Med Chem, 2019)
Residues, ends and D or L forms follow the SMILES beside them.

Assays:
Serine protease 1 = target: T1, Serine protease 1 (Bos taurus, UniProt P00760); assay: Inhibition of bovine cationic trypsin using Bz-FVR-pNA as substrate after 30 mins
T1 sequence (P00760 whole entry): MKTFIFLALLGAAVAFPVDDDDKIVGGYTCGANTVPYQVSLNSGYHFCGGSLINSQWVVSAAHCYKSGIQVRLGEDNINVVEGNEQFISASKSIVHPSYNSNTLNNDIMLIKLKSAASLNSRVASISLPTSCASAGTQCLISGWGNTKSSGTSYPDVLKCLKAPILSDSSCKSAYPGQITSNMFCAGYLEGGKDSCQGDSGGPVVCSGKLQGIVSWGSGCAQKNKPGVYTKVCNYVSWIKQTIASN

Plasminogen [1] = target: T2, Plasminogen (Homo sapiens, UniProt P00747); assay: Inhibition of human plasmin using Ac-RM(O2)YR-pNA as substrate after 30 mins
Cathepsin G = target: T3, Cathepsin G (Homo sapiens, UniProt P08311); assay: Inhibition of human cathepsin G using Suc-AAPF-MCA as substrate after 30 mins
T3 sequence (P08311 whole entry): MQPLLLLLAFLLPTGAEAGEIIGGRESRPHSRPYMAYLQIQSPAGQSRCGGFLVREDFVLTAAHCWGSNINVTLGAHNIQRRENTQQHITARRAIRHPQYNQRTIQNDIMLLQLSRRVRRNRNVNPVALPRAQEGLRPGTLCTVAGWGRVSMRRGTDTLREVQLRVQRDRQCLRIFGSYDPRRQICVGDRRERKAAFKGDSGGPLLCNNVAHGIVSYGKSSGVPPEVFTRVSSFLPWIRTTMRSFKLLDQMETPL

Coagulation factor IX = Coagulation factor IX (Homo sapiens, UniProt P00740); assay: Inhibition of activated beta-factor 9 (unknown origin) using Boc-QGR-MCA as substrate after 30 mins relative to untreated control
Prothrombin = Prothrombin (Homo sapiens, UniProt P00734); assay: Inhibition of human thrombin using Ac-ATPR-pNA as substrate after 30 mins relative to untreated control
[2] = target: Tissue-type plasminogen activator (Homo sapiens, UniProt P00750); assay: Inhibition of tPA (unknown origin) using Z-Pyr-Gly-Arg-MCA as substrate after 30 mins relative to untreated control
[3] = target: Urokinase-type plasminogen activator (Homo sapiens, UniProt P00749); assay: Inhibition of uPA (unknown origin) using Z-Pyr-Gly-Arg-MCA as substrate after 30 mins relative to untreated control
Coagulation factor XI = Coagulation factor XI (Homo sapiens, UniProt P03951); assay: Inhibition of activated beta-factor 11 (unknown origin) using Bz-FVRpNA as substrate after 30 mins relative to untreated control
[4] = target: T4, Suppressor of tumorigenicity 14 protein (Homo sapiens, UniProt Q9Y5Y6); assay: Inhibition of matriptase (unknown origin) using Boc-QAR-MCA as substrate after 30 mins relative to untreated control
T4 sequence (Q9Y5Y6 whole entry): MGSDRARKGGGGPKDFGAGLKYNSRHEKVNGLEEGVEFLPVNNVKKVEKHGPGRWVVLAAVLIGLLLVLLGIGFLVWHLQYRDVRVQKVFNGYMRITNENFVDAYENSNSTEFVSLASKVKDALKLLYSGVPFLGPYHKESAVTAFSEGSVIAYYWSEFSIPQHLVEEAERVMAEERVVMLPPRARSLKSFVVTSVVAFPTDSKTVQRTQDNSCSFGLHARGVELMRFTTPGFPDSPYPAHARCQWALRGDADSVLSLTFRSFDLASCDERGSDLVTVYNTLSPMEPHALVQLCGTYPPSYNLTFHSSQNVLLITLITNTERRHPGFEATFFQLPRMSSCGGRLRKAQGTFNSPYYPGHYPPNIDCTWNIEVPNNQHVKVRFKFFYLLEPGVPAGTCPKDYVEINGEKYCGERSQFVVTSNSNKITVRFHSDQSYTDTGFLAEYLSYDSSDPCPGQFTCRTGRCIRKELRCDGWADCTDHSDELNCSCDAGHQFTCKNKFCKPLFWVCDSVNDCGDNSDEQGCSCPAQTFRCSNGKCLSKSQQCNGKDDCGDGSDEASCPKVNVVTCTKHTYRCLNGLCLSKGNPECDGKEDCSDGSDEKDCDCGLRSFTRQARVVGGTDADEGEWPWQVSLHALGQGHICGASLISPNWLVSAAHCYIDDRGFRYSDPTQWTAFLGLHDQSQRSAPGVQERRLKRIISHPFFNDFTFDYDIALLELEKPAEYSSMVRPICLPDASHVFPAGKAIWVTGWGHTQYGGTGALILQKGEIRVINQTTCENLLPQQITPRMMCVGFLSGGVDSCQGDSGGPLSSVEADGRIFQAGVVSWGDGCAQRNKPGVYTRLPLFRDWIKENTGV

Plasminogen [5] = target: T2, Plasminogen; assay: Inhibition of human plasmin assessed as dissociation rate constant using Ac-RM(O2)YR-pNA as substrate after 30 mins
Summary of the method: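 koff from the Baici and Gyger-Marazzi method: the lag phase before steady-state hydrolysis was compared between protease/inhibitor preincubated and substrate plus inhibitor added together. Human plasmin in 100 mM Tris pH 8.0, 100 mM NaCl, 0.005% Triton X-100, pNA substrate read at 405 nm.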

Homo sapiens [6] = organism: Homo sapiens; assay: Selectivity index, ratio of IC50 for inhibition of activated beta-factor 9 (unknown origin) to IC50 for Inhibition of human plasmin
Homo sapiens [7] = organism: Homo sapiens; assay: Selectivity index, ratio of IC50 for inhibition of activated factor 10 (unknown origin) to IC50 for Inhibition of human plasmin
Homo sapiens [8] = organism: Homo sapiens; assay: Selectivity index, ratio of IC50 for inhibition of activated beta-factor 12 (unknown origin) to IC50 for Inhibition of human plasmin
Homo sapiens [9] = organism: Homo sapiens; assay: Selectivity index, ratio of IC50 for inhibition of human thrombin to IC50 for Inhibition of human plasmin
Homo sapiens [10] = organism: Homo sapiens; assay: Selectivity index, ratio of IC50 for inhibition of uPA (unknown origin) to IC50 for Inhibition of human plasmin
Homo sapiens [11] = organism: Homo sapiens; assay: Selectivity index, ratio of IC50 for inhibition of matriptase (unknown origin) to IC50 for Inhibition of human plasmin

T2 sequence (P00747 97-580 limits assumed): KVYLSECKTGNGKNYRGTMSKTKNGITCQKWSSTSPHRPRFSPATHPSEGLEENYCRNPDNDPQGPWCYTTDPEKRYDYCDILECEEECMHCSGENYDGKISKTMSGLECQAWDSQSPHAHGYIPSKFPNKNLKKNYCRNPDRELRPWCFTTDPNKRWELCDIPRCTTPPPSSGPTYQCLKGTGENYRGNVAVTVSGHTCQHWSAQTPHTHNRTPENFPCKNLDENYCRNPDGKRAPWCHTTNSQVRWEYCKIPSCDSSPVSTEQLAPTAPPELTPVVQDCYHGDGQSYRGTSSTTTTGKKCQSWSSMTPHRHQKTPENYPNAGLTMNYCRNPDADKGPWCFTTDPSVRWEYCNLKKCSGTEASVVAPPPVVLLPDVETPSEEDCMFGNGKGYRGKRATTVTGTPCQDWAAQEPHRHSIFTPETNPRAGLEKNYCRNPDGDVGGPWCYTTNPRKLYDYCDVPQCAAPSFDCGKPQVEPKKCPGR
T2 sequence (P00747 581-810 limits assumed): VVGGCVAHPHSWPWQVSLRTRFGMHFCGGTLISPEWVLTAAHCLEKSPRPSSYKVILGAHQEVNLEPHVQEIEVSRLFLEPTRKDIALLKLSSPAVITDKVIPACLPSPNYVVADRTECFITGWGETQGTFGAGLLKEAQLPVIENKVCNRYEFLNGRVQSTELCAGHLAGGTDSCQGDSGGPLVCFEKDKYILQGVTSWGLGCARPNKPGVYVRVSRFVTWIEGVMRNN
Chain of Coagulation factor IX (P00740 47-191 limits assumed): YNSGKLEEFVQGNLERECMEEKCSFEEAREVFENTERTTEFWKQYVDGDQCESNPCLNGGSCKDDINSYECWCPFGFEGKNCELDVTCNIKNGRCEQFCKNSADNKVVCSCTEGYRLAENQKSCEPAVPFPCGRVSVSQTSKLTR
Chain of Coagulation factor IX (P00740 227-461 limits assumed): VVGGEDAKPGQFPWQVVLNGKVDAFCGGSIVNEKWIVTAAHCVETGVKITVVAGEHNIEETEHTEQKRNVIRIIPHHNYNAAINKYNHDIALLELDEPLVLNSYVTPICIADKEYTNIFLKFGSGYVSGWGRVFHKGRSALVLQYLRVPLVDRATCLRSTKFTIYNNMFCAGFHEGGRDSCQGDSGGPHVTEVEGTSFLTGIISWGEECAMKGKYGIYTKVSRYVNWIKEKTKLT
Chain of Coagulation factor XI (P03951 19-387 limits assumed): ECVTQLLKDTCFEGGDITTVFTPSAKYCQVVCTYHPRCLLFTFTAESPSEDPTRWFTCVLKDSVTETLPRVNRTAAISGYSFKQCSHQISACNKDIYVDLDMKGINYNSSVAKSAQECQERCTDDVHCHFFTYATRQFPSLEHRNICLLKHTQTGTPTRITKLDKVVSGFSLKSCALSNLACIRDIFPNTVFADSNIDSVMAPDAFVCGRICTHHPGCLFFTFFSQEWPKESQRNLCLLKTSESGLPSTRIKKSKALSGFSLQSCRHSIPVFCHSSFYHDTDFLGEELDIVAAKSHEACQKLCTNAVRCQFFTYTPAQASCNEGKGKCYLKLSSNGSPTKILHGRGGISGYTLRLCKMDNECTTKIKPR
Chain of Coagulation factor XI (P03951 388-625 limits assumed): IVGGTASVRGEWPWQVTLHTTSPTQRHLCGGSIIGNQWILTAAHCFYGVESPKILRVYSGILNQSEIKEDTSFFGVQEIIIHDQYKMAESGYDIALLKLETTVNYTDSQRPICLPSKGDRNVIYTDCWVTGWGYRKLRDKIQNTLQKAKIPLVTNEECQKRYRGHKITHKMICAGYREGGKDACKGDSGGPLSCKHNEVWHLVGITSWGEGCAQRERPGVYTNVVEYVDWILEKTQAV
Chain of Tissue-type plasminogen activator (P00750 whole entry): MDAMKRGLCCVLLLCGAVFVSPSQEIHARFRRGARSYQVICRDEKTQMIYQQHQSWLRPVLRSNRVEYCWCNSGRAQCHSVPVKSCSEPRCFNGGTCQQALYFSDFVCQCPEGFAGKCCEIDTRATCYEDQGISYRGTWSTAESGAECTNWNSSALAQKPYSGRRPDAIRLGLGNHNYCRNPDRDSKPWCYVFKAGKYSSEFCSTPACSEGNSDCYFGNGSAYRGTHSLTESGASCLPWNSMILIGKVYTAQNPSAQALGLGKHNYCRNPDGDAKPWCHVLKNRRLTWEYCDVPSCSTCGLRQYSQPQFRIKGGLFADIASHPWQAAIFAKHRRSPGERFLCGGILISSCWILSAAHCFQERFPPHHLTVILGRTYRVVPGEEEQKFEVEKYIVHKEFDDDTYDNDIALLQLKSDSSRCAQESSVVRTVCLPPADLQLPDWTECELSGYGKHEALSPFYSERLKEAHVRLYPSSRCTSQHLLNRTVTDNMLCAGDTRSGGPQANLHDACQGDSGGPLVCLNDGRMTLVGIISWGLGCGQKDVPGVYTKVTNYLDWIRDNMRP

- Ki (Serine protease 1): 0.16 µM
- Ki (Plasminogen [1]): 0.051 nM
- Ki (Cathepsin G): 29 µM
- Ki (Coagulation factor IX): > 50 µM
- Ki (Prothrombin): > 50 µM
- Ki [2]: > 50 µM
- Ki [3]: > 50 µM
- Ki (Coagulation factor XI): > 50 µM
- Ki [4]: > 50 µM
- K (Plasminogen [5]): 9.9 ×10⁻⁴ /s
- Ratio IC50 (Homo sapiens [6]): > 1e+06
- Ratio IC50 (Homo sapiens [7]): > 1e+06
- Ratio IC50 (Homo sapiens [8]): > 1e+06
- Ratio IC50 (Homo sapiens [9]): > 1e+06
- Ratio IC50 (Homo sapiens [10]): > 1e+06
- Ratio IC50 (Homo sapiens [11]): > 1e+06
Compound: CC[C@H](C)[C@@H]1NC(=O)[C@@H]2CCCN2C(=O)[C@@H]2CCCN2C(=O)[C@H](CCCCN)NC(=O)[C@H](CO)NC(=O)[C@H](CCCCN)NC(=O)[C@H](Cc2ccc(O)cc2)NC(=O)[C@@H]2CSSC[C@H](NC1=O)C(=O)N[C@@H](Cc1ccccc1)C(=O)N1CCC[C@H]1C(=O)N[C@@H](CC(=O)O)C(=O)NCC(=O)N[C@@H](CCCNC(=N)N)C(=O)N2 (HELM PEPTIDE1{C.F.P.D.G.R.C.Y.K.S.K.P.P.I}$PEPTIDE1,PEPTIDE1,1:R3-7:R3|PEPTIDE1,PEPTIDE1,1:R1-14:R2$$$V2.0)
